This is a sample that favours compounds with a hit; in the whole collection about 1.7% have one here.
Rpn11 block: blocks the human proteasome subunit Rpn11; O00487; AID 588493; inhibition, % at 20 µM; 360,000 tested, 0.59% active; human 26S proteasome, Ub4-pepOG fluorescence polarization; 20S core pre-blocked with epoxomicin;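 active = inhibition at 20 µM, scaled to each plate's controls, above about 33%, limit read from the data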
Target sequence (O00487 whole entry, looked up): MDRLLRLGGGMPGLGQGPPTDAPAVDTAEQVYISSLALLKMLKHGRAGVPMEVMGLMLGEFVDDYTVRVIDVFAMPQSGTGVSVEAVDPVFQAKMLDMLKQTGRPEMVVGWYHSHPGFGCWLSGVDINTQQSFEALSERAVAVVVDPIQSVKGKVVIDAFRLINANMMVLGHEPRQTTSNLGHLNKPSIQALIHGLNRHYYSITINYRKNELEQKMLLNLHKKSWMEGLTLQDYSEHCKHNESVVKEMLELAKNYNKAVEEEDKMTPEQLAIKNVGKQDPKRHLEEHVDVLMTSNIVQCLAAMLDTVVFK
HNF4A DNA FP: change in binding of human HNF4 alpha to DNA; HNF4a-FITC DNA binding, fluorescence polarization, 1 h; 360,000 tested, 0.3% active; P41235; activity change, % at 10 µM; in the data active = activity change above about 30%, passing the limit was not always enough
IDE cell activ: IDE (human) activation, cell-based. AID 493087. P14735. HEK cells, FAbeta-B cleavage, fluorescence polarization; 0% vehicle, 100% cell-free pure enzyme wells. 340,000 tested, 0.073% active. activation, % at 5.96 µM;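 active = activation above the mean of all tested compounds plus 3 SD, set per screening campaign, cut at about 17% in these data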
TPT1 inh: blocks Candida albicans tRNA 2'-phosphotransferase; recombinant caTPT1, FP RNA substrate dephosphorylation; 300,000 tested, 0.81% active; inhibition, % at 5 µM;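 active = inhibition above the mean of all tested compounds plus 3 SD, set per screening campaign, cut at about 24% in these data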
IDE cell inh: inhibits human insulin-degrading enzyme in HEK cells; P14735; inhibition, % at 5.59 µM; FAbetaB cleavage, fluorescence polarization; AID 434962; 320,000 tested, 0.41% active;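 active = percent inhibition above the average of all tested compounds plus 3 SD, set per screening campaign, cut at about 16% in these data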;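 note: IDE supplied by intact live HEK cells; FP after avidin binding of uncleaved biotin substrate so inhibition keeps polarization high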
CSN deneddyl inh: CSN deneddylation inhibition; inhibition, % at 12.5 µM; 360,000 tested, 0.38% active; Q92905; Purified CSN, SCF-Nedd8-OG deneddylation, fluorescence polarization;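 active = pattern-corrected inhibition above about 35%, with an unprinted fluorescence ratio check between 0.5 and 1.5, limit read from the data, passing the limit was not always enough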
Target sequence (Q92905 whole entry, looked up, one chain of several): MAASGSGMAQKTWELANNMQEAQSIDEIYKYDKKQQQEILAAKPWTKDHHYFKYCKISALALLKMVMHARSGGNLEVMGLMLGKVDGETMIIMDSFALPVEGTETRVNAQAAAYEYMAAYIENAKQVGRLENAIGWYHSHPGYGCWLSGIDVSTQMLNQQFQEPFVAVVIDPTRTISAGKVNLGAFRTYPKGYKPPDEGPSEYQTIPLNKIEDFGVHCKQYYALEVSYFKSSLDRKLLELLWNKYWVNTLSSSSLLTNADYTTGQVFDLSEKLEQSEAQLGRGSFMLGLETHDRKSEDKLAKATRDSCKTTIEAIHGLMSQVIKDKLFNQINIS
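Schedule: reaction 90 min, room temperature / Assay system: HEK293T-derived human Csn5 enzyme / Input: Csn5 at 0.24 nM final / Measure: inhibition of Csn5 cleavage, % / Control set: substrate-only high control, full reaction low control / Technique: fluorescence polarization of the substrate / Buffer or medium: Tris/NaCl/DTT buffer, pH 7.5 / Reagent: SCFSkp2-Nedd8OG substrate at 10 nM final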
caTPT1 confirm: TPT1 (C. albicans) inhibition, confirmation. shares compounds with TPT1 inh. recombinant caTPT1, fluorescence polarization, RNase T1 coupled. inhibition, % at 5 µM. 2,400 tested, 74% active. AID 2149;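 active = inhibition above the primary screen limit, the mean inhibition of all tested compounds plus 3 SD, cut at about 25% in these data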
RNase T1 counter: blocks Aspergillus oryzae RNase T1, a TPT1 counter-screen; RNase T1 cleavage, fluorescence polarization, 1536-well; 2,400 tested, 83% active; shares compounds with TPT1 inh; inhibition, % at 5 µM;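 active = inhibition above the solvent-only control well mean plus 3 SD, limit set per screening run, cut at about 23% in these data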;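 note: inhibitors block cleavage so intact labeled substrate keeps polarization high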
Hits are given with their value; . = inactive; / = no result shown; + = active, no number; ! = not active in a repeat.

SMILES	Rpn11 block	HNF4A DNA FP	IDE cell activ	TPT1 inh	IDE cell inh	CSN deneddyl inh	caTPT1 confirm	RNase T1 counter
NC(=O)c1ncn([C@@H]2O[C@H](CNCc3cc(Cl)ccc3OCc3ccc(Cl)cc3)[C@@H](O)[C@H]2O)n1	.	.	.	/	/	.	/	/
COc1ccccc1-c1cnc(C(O)c2ccc(C)cc2C)[nH]1 (stereo not given)	.	.	/	/	/	.	/	/
N#CC1=C(N)n2c(s/c(=C\c3cccs3)c2=O)=C(C#N)C1c1cccs1 (stereo not given)	/	.	.	54	.	66	42	54
O=C(O)c1ccc(N/N=C/c2cc3cc4c(cc3nc2Cl)OCCO4)cc1	.	.	.	27	.	.	38	48
CC(C)c1cc(Cn2c3ccccc3c(=O)n2C(C)Cn2cc(COc3ccccc3)nn2)on1 (stereo not given)	/	.	/	/	/	.	/	/
COc1ccc2ccccc2c1/C=N/N1C(=O)CSC1=S	.	.	.	27	.	.	.	.
COc1cccc(-n2c(C)cc(/C=C3/C(=N)N4C(=NC3=O)SN=C4S(C)(=O)=O)c2C)c1	.	.	.	.	.	.	/	/
O=[N+]([O-])c1cc(C(F)(F)F)ccc1NCCCN1CCOCC1	.	.	.	.	.	.	/	/
COc1ccccc1NC(=O)c1ccc(N)cc1	.	.	.	.	.	.	/	/
O=S(=O)(c1ccccc1)N1CC2CC(Br)C(Br)CC21 (stereo not given)	.	.	/	/	/	.	/	/
CN(C)c1ccc(/C=C(\C#N)c2ccccn2)cc1	/	.	.	85.6	.	.	82.8	91.8
CN(C)c1ccc(/C=C2/SC(=O)N(CCN=C3NS(=O)(=O)c4ccccc43)C2=O)cc1	.	.	.	33	.	.	28	38
Cc1ccc(F)cc1NC(=O)N1CCN(c2ccnc3cc(Cl)ccc23)CC1	.	.	.	.	.	.	/	/
O=C(NCc1ccccc1)c1cc(C2COCCN2C(=O)c2ccc(Cl)cc2)on1 (stereo not given)	.	.	/	/	/	.	/	/
CCc1ccccc1NC(=S)NCCSc1ccc(Cl)cc1	.	.	.	+	.	.	.	.
S=C(NCCN1CCOCC1)N/N=C/c1c2ccccc2cc2ccccc12	/	.	.	38	.	.	46	58
O=C(N/N=C/c1cc(Br)cc(Br)c1O)c1ccncc1	/	/	/	89.2	.	/	77.4	83.2
Cc1cc(C)cc(C(=O)NC(CC(N)=O)c2ccc(NC3CCCCCCCCCCC3)c([N+](=O)[O-])c2)c1 (stereo not given)	.	.	.	48	.	.	.	.
O=C(N/N=C/c1ccc(-c2cccc([N+](=O)[O-])c2)o1)[C@H]1C[C@@H]1c1ccccc1	.	.	.	.	.	.	/	/
Cc1ccc(C2C3CSCC=C3C(C#N)=C(N)C2(C#N)C#N)cc1 (stereo not given)	.	.	.	27	.	.	.	29
CC1=Nc2ccc3ccccc3c2C1(C)C	/	.	.	85	.	35	44	55
COc1ccc2[nH]cc(CCNC(=O)Cc3c(F)cccc3Cl)c2c1	.	.	.	.	.	.	/	/
COc1ccc(N2C(=O)CSC2c2ccc3c(c2)OCO3)c(OC)c1 (stereo not given)	.	.	.	40	.	.	.	.
CC[n+]1c(/C=C/Nc2ccccc2)oc2ccccc21	.	.	.	38.4	.	.	52.5	64.2
NC(=O)C1CCN(C(=O)c2ccc3c(c2)S(=O)(=O)c2ccccc2C3=O)CC1	.	.	.	.	.	.	/	/
SMILES	Rpn11 block	HNF4A DNA FP	IDE cell activ	TPT1 inh	IDE cell inh	CSN deneddyl inh	caTPT1 confirm	RNase T1 counter
CN(C)c1ccc(/C=C2\SC(=O)N(CC(O)Cn3c4ccccc4c4ccccc43)C2=O)cc1 (stereo not given)	.	.	.	76	.	.	52	72
CO[C@H]1CN(C)C(=O)c2ccc(NC(=O)NC(C)C)cc2OC[C@H](C)NC[C@H]1C	/	.	/	/	/	.	/	/
Cc1ccc(NC(=O)c2cc(S(=O)(=O)N3CCOCC3)c(Br)s2)cc1	.	.	.	29.4	.	.	.	.
CCn1c(O)c(/C=N/N=C2CCCCC2)c2cc(C3=NNC(=O)CC3)ccc21	.	.	.	36.7	.	.	.	36.4
CC(C)C(=O)N[C@H]1CCC2C3CC=C4C[C@@H](O)CC[C@]4(C)C3CC[C@@]21C (stereo not given in full)	.	.	.	/	.	.	/	/
Nc1nc2c(ncn2[C@@H]2O[C@H](CNC(=O)[C@H](N)Cc3cncn3COCc3ccccc3)[C@@H](O)[C@H]2O)c(=O)[nH]1	.	.	/	/	/	.	/	/
COc1ccc(C2=C/C(=C/c3cccnc3)C(=O)O2)cc1OC	/	.	.	80	.	.	80	85
O=C(O)/C=C/c1cn(-c2ccccc2)nc1-c1ccc(-c2ccc([N+](=O)[O-])cc2)o1	/	.	.	68.9	.	.	84.3	91.0
CC(C(=O)c1ccc(Br)cc1)[n+]1cccc(NC(=O)c2ccccc2)c1 (stereo not given)	.	.	.	.	.	.	/	/
N#CC1CC(c2ccc([N+](=O)[O-])cc2)=NN1c1ccc([N+](=O)[O-])cc1 (stereo not given)	/	.	.	73	.	.	91	97
O=C(N/N=C/c1c(O)n(-c2ccccc2Cl)c(=O)c2ccccc12)C1COc2ccccc2O1 (stereo not given)	.	.	.	26	.	.	65	79
COC(=O)[C@@]1(C(C)C)N=C(c2cc(OC)c(OC)c(OC)c2)[C@]2(O1)C(=O)Nc1ccc(F)cc12	/	.	/	/	/	.	/	/
COc1ccc(N(CC(=O)N/N=C/c2ccc(-c3ccc([N+](=O)[O-])cc3)o2)S(=O)(=O)c2ccc(C)cc2)cc1	/	.	.	.	.	.	/	/
CN1CCc2c(sc3c2C(=O)NC(c2ccccn2)N3)C1 (stereo not given)	.	.	.	.	.	.	/	/
O=C(O)c1ccc(-n2cccc2/C=C2/NC(=O)N(c3cccc(Cl)c3)C2=O)cc1	/	.	.	/	/	.	/	/
Cc1ccc(C)c(N2CCN(S(=O)(=O)c3c(C)noc3/C=C/N(C)C)CC2)c1	.	.	.	29	.	.	.	.
COc1ccc(C2CC(c3ccccc3)=NN2c2ccc(/C=N/NC(=O)c3ccncc3)cc2)cc1 (stereo not given)	.	.	.	66	.	.	52	68
COC(=O)c1c(-c2ccc3ccccc3c2)csc1NC(=O)Cc1ccc(OC)c(OC)c1	/	.	.	39	.	.	63	70
CC(C)(C)C(C(=O)NC1CCCC1)N1CCN(c2ncccc2C#N)CC1 (stereo not given)	/	.	/	/	/	.	/	/
COc1ccc(C(=O)C[n+]2cc(Br)cc3ccccc32)cc1[N+](=O)[O-]	.	.	.	45	.	.	39	56
Cc1cc(Br)cn2c(Cc3ccsc3)c(-c3ccco3)nc12	.	.	/	/	/	.	/	/
CC1(C(=O)NC2CCCC2)CCC(=O)N1C1CCN(Cc2ccccc2)CC1 (stereo not given)	.	.	/	/	/	.	/	/
Clc1cccc(Cl)c1C[n+]1cccc2ccccc21	.	.	.	.	.	.	/	/
COC(=O)c1cc(O)cc(OC)c1C(=O)c1c(O)cc(C)cc1O	.	.	.	.	.	.	/	/
Fc1ccc2nc(-c3ccccc3)ccc2c1	.	.	/	/	/	.	/	/
